Assay results published in ChEMBL document CHEMBL5033998, “Discovery of DDO-2213 as a Potent and Orally Bioavailable Inhibitor of the WDR5-Mixed Lineage Leukemia 1 Protein-Protein Interaction for the Treatment of MLL Fusion Leukemia” (J Med Chem, 2021).
The source made the active and inactive calls. No cut-off for these calls is given here.

What was measured:
[1] = Metabolic stability in human liver microsomes assessed as half life at 1 uM in presence of NADPH by LC-MS/MS analysis; assay type: ADME, Microsome
Summary of the method: (§1)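 Compound at 1 μM preincubated 5 min at 37 °C with human or rat liver microsomes (0.7 mg/mL) in 100 mM PBS pH 7.4; reaction started with 1 mM NADPH.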

[2] = Apparent clearance in Sprague-Dawley rat at 10 mg/kg, po measured upto 24 hrs by LC-MS/MS analysis; assay type: ADME, organism-based; settings: in vivo
Summary of the method: (§2)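 Male SD rats, 6–8 weeks, 220 ± 30 g; single oral dose 10 mg/kg (n = 3). Plasma sampled at 0, 0.25, 0.5, 1, 2, 4, 6, 8 and 24 h, stored at −80 °C, quantified by LC-MS/MS; parameters reported as mean ± SEM.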

[3] = target: T1, N-lysine methyltransferase KMT5A (Homo sapiens, UniProt Q9NQR1); assay: Inhibition of SET8 (unknown origin) assessed as effect on H4K20 methylation incubated for 30 mins by Alphascreen assay
T1 sequence (Q9NQR1 whole entry): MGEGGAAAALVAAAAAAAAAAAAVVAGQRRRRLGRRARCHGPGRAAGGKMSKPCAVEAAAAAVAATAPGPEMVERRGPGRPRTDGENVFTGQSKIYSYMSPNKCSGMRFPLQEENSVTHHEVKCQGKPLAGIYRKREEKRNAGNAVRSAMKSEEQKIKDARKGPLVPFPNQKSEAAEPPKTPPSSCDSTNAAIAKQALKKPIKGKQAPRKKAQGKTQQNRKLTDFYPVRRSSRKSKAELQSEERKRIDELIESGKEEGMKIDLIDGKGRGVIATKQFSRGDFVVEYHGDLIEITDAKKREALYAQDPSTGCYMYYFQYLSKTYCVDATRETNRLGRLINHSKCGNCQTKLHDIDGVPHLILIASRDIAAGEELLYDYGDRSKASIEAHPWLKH
Summary of the method: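 AlphaScreen: enzyme, SAM and compound mixed in 10 mM PBS for 30 min at room temperature; acceptor beads and substrate antibody added, 30 min at room temperature, then streptavidin donor beads; read on AlphaScreen reader.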

[4] = MRT in Sprague-Dawley rat at 2 mg/kg, iv measured upto 24 hrs by LC-MS/MS analysis; assay type: ADME, organism-based; settings: in vivo
[5] = Permeability of compound at pH 7.4 incubated for 4 hrs by PAMPA assay; assay type: ADME; settings: read-out: permeability
Summary of the method: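 Double-sink PAMPA: compound diluted in pH 7.4 donor buffer, permeation through artificial membrane to acceptor over 4 h at 25 °C; donor and acceptor read by UV; mean ± SD of three independent experiments.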

[6] = target: T2, Histone-lysine N-methyltransferase 2A (Homo sapiens, UniProt Q03164); assay: Inhibition of MLL1 (unknown origin) in human MV4-11 cells assessed as decrease in H3Kme1 level at 1 to 10 uM measured after 7 days by Western blot analysis; assay type: cell-based; settings: dose 1-10 µM, time 7.0 day
T2 sequence (Q03164 1-2718 limits assumed): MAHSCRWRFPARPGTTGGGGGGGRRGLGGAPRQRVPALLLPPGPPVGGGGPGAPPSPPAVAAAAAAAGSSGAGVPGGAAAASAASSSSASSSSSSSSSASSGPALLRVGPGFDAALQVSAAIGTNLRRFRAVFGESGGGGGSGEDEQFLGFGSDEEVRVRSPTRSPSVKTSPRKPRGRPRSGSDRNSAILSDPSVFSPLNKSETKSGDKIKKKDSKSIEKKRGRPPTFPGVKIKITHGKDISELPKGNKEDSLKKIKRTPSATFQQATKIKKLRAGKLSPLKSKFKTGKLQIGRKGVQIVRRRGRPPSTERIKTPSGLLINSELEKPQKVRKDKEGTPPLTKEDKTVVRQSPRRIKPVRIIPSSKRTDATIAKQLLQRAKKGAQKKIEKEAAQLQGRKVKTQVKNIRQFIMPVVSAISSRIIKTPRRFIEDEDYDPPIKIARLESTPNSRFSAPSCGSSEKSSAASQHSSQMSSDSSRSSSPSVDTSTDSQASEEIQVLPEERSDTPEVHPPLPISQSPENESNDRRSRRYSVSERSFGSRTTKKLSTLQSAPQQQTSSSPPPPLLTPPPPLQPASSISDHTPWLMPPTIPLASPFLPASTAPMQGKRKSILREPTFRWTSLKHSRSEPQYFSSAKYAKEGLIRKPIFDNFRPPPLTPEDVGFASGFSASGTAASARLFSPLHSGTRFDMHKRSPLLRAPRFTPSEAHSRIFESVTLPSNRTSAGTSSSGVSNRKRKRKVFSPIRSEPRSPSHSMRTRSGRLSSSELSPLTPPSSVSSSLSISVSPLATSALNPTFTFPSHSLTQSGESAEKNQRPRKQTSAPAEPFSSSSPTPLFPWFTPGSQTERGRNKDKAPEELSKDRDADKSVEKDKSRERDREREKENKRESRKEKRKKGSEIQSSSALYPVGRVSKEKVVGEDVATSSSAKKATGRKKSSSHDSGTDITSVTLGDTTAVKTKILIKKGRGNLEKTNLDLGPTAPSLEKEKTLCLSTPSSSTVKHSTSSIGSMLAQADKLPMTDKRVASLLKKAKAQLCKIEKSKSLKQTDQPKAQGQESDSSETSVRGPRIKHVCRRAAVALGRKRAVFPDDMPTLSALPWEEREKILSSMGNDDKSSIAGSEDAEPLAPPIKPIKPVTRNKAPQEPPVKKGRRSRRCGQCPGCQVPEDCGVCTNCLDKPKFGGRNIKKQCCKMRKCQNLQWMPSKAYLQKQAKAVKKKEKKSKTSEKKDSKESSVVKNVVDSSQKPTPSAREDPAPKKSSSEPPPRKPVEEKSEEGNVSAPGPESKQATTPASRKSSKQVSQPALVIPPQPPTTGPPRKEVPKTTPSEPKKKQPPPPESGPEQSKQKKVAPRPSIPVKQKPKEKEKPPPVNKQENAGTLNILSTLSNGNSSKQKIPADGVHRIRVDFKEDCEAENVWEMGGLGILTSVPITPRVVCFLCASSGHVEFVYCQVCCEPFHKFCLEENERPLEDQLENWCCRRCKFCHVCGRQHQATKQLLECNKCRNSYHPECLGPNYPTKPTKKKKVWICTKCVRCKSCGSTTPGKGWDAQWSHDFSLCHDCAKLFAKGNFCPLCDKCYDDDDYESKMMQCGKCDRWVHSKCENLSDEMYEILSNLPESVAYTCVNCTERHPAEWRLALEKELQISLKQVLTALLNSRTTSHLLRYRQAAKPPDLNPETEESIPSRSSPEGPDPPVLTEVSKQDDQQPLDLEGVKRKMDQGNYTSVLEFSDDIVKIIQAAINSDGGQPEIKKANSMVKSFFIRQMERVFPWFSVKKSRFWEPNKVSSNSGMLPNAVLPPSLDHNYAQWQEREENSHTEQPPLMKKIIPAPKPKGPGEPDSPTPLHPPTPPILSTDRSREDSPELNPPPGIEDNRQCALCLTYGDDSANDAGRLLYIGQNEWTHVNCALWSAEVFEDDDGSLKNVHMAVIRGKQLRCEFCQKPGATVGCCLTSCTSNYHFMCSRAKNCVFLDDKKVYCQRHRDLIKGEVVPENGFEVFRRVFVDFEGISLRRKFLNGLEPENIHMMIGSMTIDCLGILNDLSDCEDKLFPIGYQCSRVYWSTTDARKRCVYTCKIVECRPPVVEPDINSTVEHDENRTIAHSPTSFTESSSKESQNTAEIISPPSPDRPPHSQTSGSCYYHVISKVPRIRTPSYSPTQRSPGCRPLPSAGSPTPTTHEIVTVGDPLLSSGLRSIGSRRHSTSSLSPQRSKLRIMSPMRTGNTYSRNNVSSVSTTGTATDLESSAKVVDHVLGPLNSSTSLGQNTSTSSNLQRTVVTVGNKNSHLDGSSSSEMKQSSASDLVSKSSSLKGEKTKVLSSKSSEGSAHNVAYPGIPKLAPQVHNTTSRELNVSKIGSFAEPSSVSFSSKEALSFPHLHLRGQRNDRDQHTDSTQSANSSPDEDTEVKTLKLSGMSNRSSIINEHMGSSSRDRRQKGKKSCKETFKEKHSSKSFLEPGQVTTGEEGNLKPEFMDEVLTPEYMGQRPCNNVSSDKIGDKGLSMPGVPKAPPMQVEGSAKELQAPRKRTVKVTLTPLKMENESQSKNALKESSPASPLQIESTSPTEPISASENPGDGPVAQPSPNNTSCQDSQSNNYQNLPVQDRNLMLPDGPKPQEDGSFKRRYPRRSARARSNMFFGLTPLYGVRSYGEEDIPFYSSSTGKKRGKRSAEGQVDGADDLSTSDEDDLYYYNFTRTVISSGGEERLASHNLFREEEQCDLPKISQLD
T2 sequence (Q03164 2719-3969 limits assumed): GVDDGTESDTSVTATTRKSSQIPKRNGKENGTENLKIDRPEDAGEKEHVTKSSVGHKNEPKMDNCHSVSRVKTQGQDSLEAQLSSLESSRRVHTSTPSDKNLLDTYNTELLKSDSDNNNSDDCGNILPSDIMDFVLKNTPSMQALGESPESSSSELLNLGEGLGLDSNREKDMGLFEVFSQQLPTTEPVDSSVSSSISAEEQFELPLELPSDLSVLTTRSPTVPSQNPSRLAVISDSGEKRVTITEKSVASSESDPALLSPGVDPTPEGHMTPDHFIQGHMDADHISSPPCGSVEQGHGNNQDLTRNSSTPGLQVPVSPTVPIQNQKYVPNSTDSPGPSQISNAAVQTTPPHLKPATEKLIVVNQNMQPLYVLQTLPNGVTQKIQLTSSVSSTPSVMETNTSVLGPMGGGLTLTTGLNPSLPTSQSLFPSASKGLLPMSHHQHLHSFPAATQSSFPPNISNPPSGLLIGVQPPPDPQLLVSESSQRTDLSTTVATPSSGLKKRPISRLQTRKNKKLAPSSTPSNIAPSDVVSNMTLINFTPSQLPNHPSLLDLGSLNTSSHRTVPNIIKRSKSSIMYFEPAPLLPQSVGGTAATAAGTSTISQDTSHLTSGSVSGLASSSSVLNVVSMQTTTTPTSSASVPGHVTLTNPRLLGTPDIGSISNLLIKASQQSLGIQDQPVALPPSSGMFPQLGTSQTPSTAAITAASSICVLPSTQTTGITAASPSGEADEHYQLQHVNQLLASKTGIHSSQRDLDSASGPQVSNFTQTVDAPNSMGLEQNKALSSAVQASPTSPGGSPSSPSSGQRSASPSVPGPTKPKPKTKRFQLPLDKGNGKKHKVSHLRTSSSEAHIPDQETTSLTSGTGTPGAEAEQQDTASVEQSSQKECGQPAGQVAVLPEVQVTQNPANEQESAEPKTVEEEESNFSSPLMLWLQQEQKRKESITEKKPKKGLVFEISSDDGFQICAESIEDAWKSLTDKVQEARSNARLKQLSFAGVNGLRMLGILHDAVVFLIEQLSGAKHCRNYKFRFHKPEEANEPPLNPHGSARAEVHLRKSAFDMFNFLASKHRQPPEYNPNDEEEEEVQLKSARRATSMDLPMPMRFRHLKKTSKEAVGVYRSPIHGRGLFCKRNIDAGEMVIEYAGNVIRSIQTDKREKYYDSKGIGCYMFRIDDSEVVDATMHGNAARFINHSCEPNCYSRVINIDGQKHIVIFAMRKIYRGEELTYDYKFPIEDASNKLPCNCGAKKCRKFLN
Summary of the method: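 MV4-11 cells exposed to 1, 2.5, 5 and 10 μM; H3K4me1/me2/me3 assessed by Western blot with histone H3 as loading control. Blots blocked in 1% BSA 1 h, primary antibody overnight at 4 °C, DyLight 800 secondary 1 h at 37 °C, infrared imaging.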

MV4-11 [7] = assay: Antiproliferative activity against human MV4-11 cells assessed as cell viability incubated for 72 hrs by CCK8 assay; assay type: functional, cell-based; settings: MV4-11, 72 h
Summary of the method: (§3)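 Cells seeded at 3000–6000 per well, exposed to inhibitor at several concentrations for 72 h; viability read with CCK8 kit. MV4-11 and K562 grown in modified IMDM + 10% FBS, pen/strep; MOLM-13 in RPMI-1640 + 10% FBS; HUVEC in modified DMEM + 10% FBS; 37 °C, 5% CO2. IC50 as mean ± SD of three independent experiments.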

[8] = Metabolic stability in human liver microsomes assessed as clearance at 1 uM in presence of NADPH by LC-MS/MS analysis; assay type: ADME, Microsome; summary of the method: as §1
[9] = target: T2, Histone-lysine N-methyltransferase 2A; assay: Inhibition of MLL1 (unknown origin) in human MV4-11 cells assessed as decrease in Hoxa9 mRNA level at 1 to 10 uM measured after 7 days by RT-PCR analysis; settings: dose 1-10 µM, time 7.0 day
[10] = AUC (0 to t) in Sprague-Dawley rat at 2 mg/kg, iv measured upto 24 hrs by LC-MS/MS analysis; assay type: ADME, organism-based; parameters: route intravenous, dose 2 mg/kg, time <=24; settings: in vivo
[11] = Half life in Sprague-Dawley rat at 10 mg/kg, po measured upto 24 hrs by LC-MS/MS analysis; assay type: ADME, organism-based; settings: in vivo; summary of the method: as §2
[12] = Toxicity in Balb/c nude mouse xenografted with human MV4-11 cells assessed as body weight loss at 40 to 120 mg/kg, po administered daily for 21 days relative to control; assay type: organism-based; settings: in vivo, 504 h
Summary of the method: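 Nude BALB/c females bearing MV4-11 xenografts, dosed orally each day for 21 days at 40, 80 or 120 mg/kg, saline vehicle controls (6 mice/group); body weight recorded every other day.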

[13] = Half life in Sprague-Dawley rat at 2 mg/kg, iv measured upto 24 hrs by LC-MS/MS analysis; assay type: ADME, organism-based; settings: in vivo
MV4-11 [14] = assay: Antitumor activity against human MV4-11 cells xenografted in Balb/c nude mouse assessed as tumor weight inhibition at 40 mg/kg, po administered daily for 21 days relative to control; assay type: functional; settings: MV4-11, po, 504 h, time 21 day
Summary of the method: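 MV4-11 flank xenografts (~5 × 10^6 cells) in female BALB/c nude mice, 6 per group; daily oral dosing (40, 80, 120 mg/kg) or saline vehicle for 21 days, then tumors excised and weighed.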

[15] = target: T2, Histone-lysine N-methyltransferase 2A; assay: Inhibition of MLL1 (unknown origin) in human MV4-11 cells assessed as decrease in Meis1 mRNA level at 1 to 10 uM measured after 7 days by RT-PCR analysis; assay type: cell-based
Summary of the method: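 MV4-11 cells treated 7 days at 0, 1, 2.5, 5, 10 μM; total RNA extracted with TRIzol and Hoxa9/Meis1 transcripts measured by quantitative RT-PCR, in triplicate (n = 3); Student's t-tests.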

[16] = AUC (0 to infinity) in Sprague-Dawley rat at 2 mg/kg, iv measured upto 24 hrs by LC-MS/MS analysis; assay type: ADME, organism-based; parameters: route intravenous, dose 2 mg/kg, time <=24; settings: in vivo
HUVEC = assay: Antiproliferative activity against human HUVEC cells assessed as cell viability incubated for 72 hrs by CCK8 assay; assay type: cell-based; summary of the method: as §3
[17] = Tmax in Sprague-Dawley rat at 10 mg/kg, po measured upto 24 hrs by LC-MS/MS analysis; assay type: ADME, organism-based; settings: in vivo; summary of the method: as §2
MV4-11 [18] = assay: Antitumor activity against human MV4-11 cells xenografted in Balb/c nude mouse assessed as tumor growth inhibition at 120 mg/kg, po administered daily for 21 days relative to control; assay type: functional; settings: MV4-11, po, 504 h, time 21 day, read-out: TGI
Summary of the method: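 Female BALB/c nude mice (6–8 weeks) given ~5 × 10^6 MV4-11 cells in 0.2 mL PBS into the flank; at 100–150 mm3 randomized (6/group) to vehicle (0.9% saline) or 40, 80, 120 mg/kg oral (hydrochloride salt) daily for 21 days. Volume = length × width²/2 every other day; GI% = [1 − (TVt − TV0)/(CVt − CV0)] × 100%.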

- half-life at 1 µM [1]: 1.17 h
- CL/F [2]: 97.2 mL/min/kg
- IC50 [3]: > 100 µM
- MRT [4]: 1.18 h
- Papp at 4 h [5]: 20.2 ×10⁻⁶ cm/s
- inhibition [6]: Dose-Dependent Effect
- IC50 (MV4-11 [7]): 12.6 µM
- CLH [8]: 14.1 µL/min/mg
- inhibition [9]: Dose-Dependent Effect
- AUC(0-t) at 24 h [10]: 411 ng·h/mL
- half-life [11]: 4.94 h
- half-life [13]: 1.7 h
- inhibition [15]: Active
- AUC(0-inf) [16]: 424 ng·h/mL
- Tmax [17]: 2 h
Structure (SMILES): CN1CCN(c2cc(F)c(-c3ccc(C(=O)N(C)C)cc3)cc2Nc2ncnc(Cl)c2N)CC1
- Activity [12]: Non-Toxic
- inhibition in vivo at 40 mg/kg (MV4-11 [14]): 36.4%
- IC50 (HUVEC): > 100 µM
- inhibition in vivo at 120 mg/kg (MV4-11 [18]): 54.5%
